Measured values reported in ChEMBL document CHEMBL4257556, “Novel 1,3,4-thiadiazole-chalcone hybrids containing catechol moiety: synthesis, antioxidant activity, cytotoxicity and DNA interaction studies” (Medchemcomm, 2018).
Calls of active or inactive are those of the source. The rule behind the calls is not given here.

Columns and labels:
MRC5 = assay: Cytotoxicity against human MRC5 cells assessed as decrease in cell survival after 72 hrs by MTT assay; assay type: cell-based; details: MRC5, 72 h
Summary of the method: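 HeLa (2000/well), A549 and MRC-5 (5000/well) seeded 20 h before treatment; HL-60 (7000/well) 2 h before. Five concentrations (6.25–100 μM or 3.125–50 μM) from 5 mM DMSO stocks, final DMSO ≤1%, 72 h; survival by MTT. Cisplatin positive control; three independent experiments in triplicate.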

HeLa [1] = assay: Downregulation of TIMP3 gene expression in human HeLa cells at 10 uM after 24 hrs by RT-qPCR method; assay type: functional, cell-based
HeLa [2] = assay: Downregulation of miR-21 expression in human HeLa cells at 10 uM after 24 hrs by RT-qPCR method; assay type: functional, cell-based
HeLa [3] = assay: Downregulation of miR-133b expression in human HeLa cells at 10 uM after 24 hrs by RT-qPCR method; assay type: functional, cell-based
HeLa [4] = assay: Upregulation of miR-206 expression in human HeLa cells at 10 uM after 24 hrs by RT-qPCR method; assay type: functional, cell-based
Calf thymus DNA [5] = assay: Binding affinity to calf thymus DNA assessed as hyperchromism at 20 uM after 90 mins by UV/visible spectrophotometric analysis; assay type: nucleic-acid assay; details: Bos taurus
Summary of the method: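 CT-DNA stock in 10 mM Tris-HCl pH 7.9 (A260/A280 1.89–2.01; concentration from ε260 6600 M–1 cm–1). Compound (10, 20 or 40 μM) plus CT-DNA (95 μM) in 40 mM bicarbonate pH 8.4, 37 °C 90 min; spectra 200–800 nm. Hyper/hypochromism at 259 nm from bound versus summed free compound and DNA extinction; triplicate.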

Calf thymus DNA [6] = assay: Binding affinity to calf thymus DNA after 90 mins by spectroscopic titration method; assay type: nucleic-acid assay; details: Bos taurus
Summary of the method: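 Compound fixed at 40 μM titrated with CT-DNA (2.2–13 × 10–5 M) in 40 mM bicarbonate pH 8.4 after 90 min at 37 °C; absorbance at 259 nm per DNA level. Kb from slope/intercept ratio of [DNA]/(εa–εf) versus [DNA] plot; triplicate assays.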

Calf thymus DNA [7] = assay: Displacement of Hoechst 33258 from calf thymus DNA assessed as fluorescence intensity of compound-DNA complex at 22 uM by fluorescence spectrophotometric analysis relative to control; assay type: nucleic-acid assay; details: Bos taurus
Summary of the method: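 CT-DNA 100 μM (per phosphate) in 40 mM bicarbonate pH 8.4 pretreated 20 min with Hoechst 33258 (28 μM final), then compound added stepwise. Excitation 350 nm, emission 390–550 nm, read at 444 nm, 10 nm slits; H–DNA as control. Quenching constant K by Stern–Volmer, I0/I versus r = [compound]/[DNA]; triplicate.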

DNA [8] = assay: Reversal of Fe2+-induced Escherichia coli pUC19 DNA cleavage at 1:1 compound to Fe2+ mole ratio after 90 mins by agarose gel electrophoresis method; assay type: functional
Summary of the method: (§1)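 Compound (4 μL of 2 mM) preincubated with FeSO4 (1 or 2 μL of 8 mM; compound:Fe 1:1 or 1:2) in bicarbonate buffer 60 min at 37 °C, then pUC19 added for another 90 min; products resolved on 1% agarose gel, ethidium bromide stained.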

DNA [9] = assay: Reversal of Fe2+-induced Escherichia coli pUC19 DNA cleavage at 1:2 compound to Fe2+ mole ratio after 90 mins by agarose gel electrophoresis method; assay type: functional; summary of the method: as §1

Cc1cccc(C(=O)/C=C/c2ccc(C(=O)Nc3nnc(-c4ccc(O)c(O)c4)s3)cc2)c1
IC50 (MRC5): 34.2 µM
Activity (HeLa [1]): Active
Activity (HeLa [2]): inactive
Activity (HeLa [3]): Active
Activity (HeLa [4]): Active
Activity (Calf thymus DNA [5]): -7.36%
Kb (Calf thymus DNA [6]): 0.74 ×10³ /M
Activity (Calf thymus DNA [7]): 60%
Activity (DNA [8]): Active
Activity (DNA [9]): Active
